Experimental data as given in ChEMBL document CHEMBL1124929, “Indolo[2,1-a]isoquinolines. Syntheses, steroid hormone receptor binding affinities, and cytostatic activity” (1990).

Target: T1, Androgen receptor (Mus musculus) (UniProt P19091)
T1 sequence (whole entry): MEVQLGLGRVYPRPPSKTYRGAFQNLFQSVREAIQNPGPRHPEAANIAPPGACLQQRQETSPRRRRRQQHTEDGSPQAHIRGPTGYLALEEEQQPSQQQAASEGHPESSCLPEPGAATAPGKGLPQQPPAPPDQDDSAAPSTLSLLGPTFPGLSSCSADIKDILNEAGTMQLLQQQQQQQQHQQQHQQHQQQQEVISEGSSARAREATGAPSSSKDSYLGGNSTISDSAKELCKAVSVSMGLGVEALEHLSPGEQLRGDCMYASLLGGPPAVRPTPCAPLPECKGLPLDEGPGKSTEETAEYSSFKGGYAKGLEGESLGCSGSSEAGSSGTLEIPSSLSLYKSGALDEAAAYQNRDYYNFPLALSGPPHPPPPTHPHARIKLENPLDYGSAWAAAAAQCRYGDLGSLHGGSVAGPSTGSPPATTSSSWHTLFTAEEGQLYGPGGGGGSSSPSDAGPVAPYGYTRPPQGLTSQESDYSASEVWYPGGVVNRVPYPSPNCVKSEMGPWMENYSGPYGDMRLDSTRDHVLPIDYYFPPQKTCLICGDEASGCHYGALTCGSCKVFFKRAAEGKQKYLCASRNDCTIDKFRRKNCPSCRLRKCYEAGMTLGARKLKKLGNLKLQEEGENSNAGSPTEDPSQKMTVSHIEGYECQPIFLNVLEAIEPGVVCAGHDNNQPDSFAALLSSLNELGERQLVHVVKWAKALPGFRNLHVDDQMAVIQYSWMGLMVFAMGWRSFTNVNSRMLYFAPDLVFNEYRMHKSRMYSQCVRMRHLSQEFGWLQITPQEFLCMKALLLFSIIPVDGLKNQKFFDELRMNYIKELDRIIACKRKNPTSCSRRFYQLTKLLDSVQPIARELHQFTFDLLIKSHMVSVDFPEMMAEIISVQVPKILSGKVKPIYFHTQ
Test: Relative effect on seminal vesicle weight in adult and castrated mice at 1000 ug dose
Type: functional, tissue-based
In short: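 Adult male mice, 23–25 g, six per group, were used intact or castrated via the scrotal route under ether 5 days before the test. Castrates received 0.3 mg testosterone propionate daily. Compounds were injected daily in olive oil for nine days. Seminal vesicles were taken 24 h later, fixed in Bouin solution, dried overnight at 100 °C and weighed. Result is organ mg/body g ×100; % inhibition = [1 − treated/control] × 100.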

Compound: CCC1Cc2cc(OC(C)=O)ccc2-c2cc3cc(OC(C)=O)ccc3n21 (stereo unspecified)
- Relative seminal vesicle weight: 38.3
